This is an account of results in ChEMBL document CHEMBL1121866, “Synthesis of 5'-thymidinyl bis(1-aziridinyl)phosphinates as antineoplastic agents” (1981).

Type in all cases: functional
Assay [1] has as its system Mus musculus. In words: Compound was evaluated for antitumor activity against L1210 leukemia in mice by NCI screener test at a dose of 200 mg/kg. A digest of the protocol:
(§1)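 Tested in mice bearing L1210 or P-388 leukemia in the National Cancer Institute screening program under NCI standard assay protocols. Read-out is survival as % T/C, treated versus control, at each dose level.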

The subject of assay [2] is Mus musculus. Put plainly: Compound was evaluated for antitumor activity against L1210 leukemia in mice by NCI screener test at a dose of 100 mg/kg. In short, it runs like this:
as §1

Assay [3] relates to Mus musculus. Put plainly: Compound was evaluated for antitumor activity against L1210 leukemia in mice by NCI screener test at a dose of 50 mg/kg. In short, it runs like this:
as §1

Assay [4] has as its system Mus musculus. Put plainly: Compound was evaluated for antitumor activity against L1210 leukemia in mice by W screener test at a dose of 250 mg/kg.
The test system of assay [5] is Mus musculus. Put plainly: Compound was evaluated for antitumor activity against P-388 leukemia in mice by NCI screener test at a dose of 50 mg/kg. A digest of the protocol: as §1
Assay [6] relates to Mus musculus. Put plainly: Compound was evaluated for antitumor activity against L1210 leukemia in mice by W screener test at a dose of 500 mg/kg. In short, it runs like this: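 L1210 leukemia in mice, run at Virginia Commonwealth University by G. L. Wampler at higher dose levels, following NCI standard assay guidelines. Activity is reported as survival % T/C.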
Assay [7] has as its system Mus musculus. Put plainly: Compound was evaluated for antitumor activity against P-388 leukemia in mice by NCI screener test at a dose of 25 mg/kg. In short, it runs like this: as §1
The test system of assay [8] is Mus musculus. In words: Compound was evaluated for antitumor activity against P-388 leukemia in mice by NCI screener test at a dose of 200 mg/kg. In short, it runs like this: as §1
For assay [9], the system named is Mus musculus. In words: Compound was evaluated for antitumor activity against P-388 leukemia in mice by NCI screener test at a dose of 100 mg/kg. In short, it runs like this:
as §1

As for `Cc1cn([C@H]2C[C@H](O)[C@@H](CO[P+]([O-])(N3CC3(C)C)N3CC3(C)C)O2)c(=O)[nH]c1=O` (stereo partly drawn), the T/C is listed as 124% in [1], 105% in assay [2] and 94% in assay [3].
For `Cc1cn([C@H]2C[C@H](O)[C@@H](CO[P+]([O-])(N3CC3)N3CC3)O2)c(=O)[nH]c1=O`, in that order: 94%, 100% and 107%.
For the molecule `CC(=O)O[C@H]1C[C@H](n2cc(C)c(=O)[nH]c2=O)O[C@@H]1CO[P+]([O-])(N1CC1)N1CC1`, the T/C came out at 111% in assay [4]; 112% in [5]; 111% in assay [6]; 112% in [1]; 104% in assay [7]; 142% in assay [8]. The figures for the T/C in assay [3] and in assay [9] were 107% and 124%, respectively.
As to `CC(=O)O[C@H]1C[C@H](n2cc(C)c(=O)[nH]c2=O)O[C@@H]1CO[P+]([O-])(N1CC1(C)C)N1CC1(C)C` (stereo partly drawn), the T/C in assay [4] amounted to 125%; in [5] it was 138%; in assay [6] it was 137%; in assay [1] it was 123%; in assay [2], 112%; in assay [7], 110%. In addition, the T/C in [8] came to 154%; in assay [3] it was 110%; in assay [9], 141%.
